“Also recorded” adds a separate entry of the source.
B1: JADE1S: natural smaller 509 amino acid-protein produced by an abundant mRNA splice variant; dimeric complex with HBO1 (protein)
chain: MKRGRLPSSSEDSDDNGSLSTTWSQNSRSQHRRSSCSRHEDRKPSEVFRTDLITAMKLHDSYQLNPDEYYVLADPWRQEWEKGVQVPVSPGTIPQPVARVVSEEKSLMFIRPKKYIVSSGSEPPELGYVDIRTLADSVCRYDLNDMDAAWLELTNEEFKEMGMPELDEYTMERVLEEFEQRCYDNMNHAIETEEGLGIEYDEDVVCDVCQSPDGEDGNEMVFCDKCNICVHQACYGILKVPEGSWLCRTCALGVQPKCLLCPKKGGAMKPTRSGTKWVHVSCALWIPEVSIGSPEKMEPITKVSHIPSSRWALVCSLCNEKFGASIQCSVKNCRTAFHVTCAFDRGLEMKTILAENDEVKFKSYCPKHSSHRKPEESLGKGAAQENGAPECSPRNPLEPFASLEQNREEAHRVSVRKQKLQQLEDEFYTFVNLLDVARALRLPEEVVDFLYQYWKLKRKVNFNKPLITPKKDEEDNLAKREQDVLFRRLQLFTHLRQDLERVMIDTDTL

Assays:
[1] = system: human genome (ENCODE array); experiment: ChIP-chip, ENCODE tiled arrays; type: cell-based; conditions: doxorubicin treatment
How it was run: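 ChIP DNA from human cells expressing wild-type or ΔPHD2 JADE1L, with or without doxorubicin, was amplified, labelled and hybridised to […] human ENCODE tiled arrays. Analysis followed the array maker's standard protocol. Significant binding peaks were counted by position on the gene body, or by distance from TSS/TES when outside coding regions.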

[2] = system: native chromatin; experiment: Chromatin pull-down, yeast wild type native chromatin; type: binding; conditions: H3-tail dependent, western blot
How it was run: (§1)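 Immunopurified JADE1L or JADE1S complexes from co-transfected cells, normalised by gel, were incubated with purified native chromatin. Chromatin came from yeast (wild type or set1, lacking H3K4me) or from human cells.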

[3] = system: human native chromatin; experiment: Chromatin pull-down, human native chromatin; type: binding
How it was run: as §1

[4] = system: native wild type chromatin; experiment: HAT assay on wild type yeast native chromatin; type: biochemical; conditions: chromatin 500 ng, fluorography
How it was run: (§2)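 For acetyltransferase reactions, wild-type or mutant JADE1 complexes were immunopurified from co-transfected cells. They were incubated with 500 ng of native chromatin purified from yeast cells. Assays otherwise followed an earlier published protocol.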

[5] = system: set1 chromatin; experiment: HAT assay on set1; type: biochemical, yeast; conditions: chromatin 500 ng, lacking H3K4me
How it was run: as §2

[6] = system: endogenous chromatin; experiment: In vivo association with endogenous chromatin; type: cell-based
How it was run: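 Tagged JADE1L or JADE1S complexes, wild-type or mutant, were immunopurified from co-transfected human cells. Co-purifying endogenous core histones and complex subunits were resolved by gel staining. Western blots with specific antibodies, including for H3K36me3, followed.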

Molecule	JADE1L binding at menin gene [1]	binding to yeast native chromatin [2]	binding to H3K36me3-containing human chromatin in vitro [3]	HAT activity on wild type yeast chromatin [4]	HAT activity on set1 yeast chromatin [5]	co-purification of core histones ([6]; immunopurified complexes, gel staining)	level of H3K36me3-containing chromatin bound in vivo ([6]; western blot, relative to JADE1L)
COc1cccc2c1C(=O)c1c(O)c3c(c(O)c1C2=O)C[C@@](O)(C(=O)CO)C[C@@H]3O[C@H]1C[C@H](N)[C@H](O)[C@H](C)O1 [doxorubicin]	seems to be induced						
B1		efficiently pulled down yeast chromatin	can bind H3K36me3-containing chromatin in vitro	much less active than the JADE1L complex	highly active; also recorded: equivalent acetyltransferase activity	a full set of core histones co-purified	much higher; also recorded: significantly more H3K36me3 signal

Source: paper PMC2677731 (Molecular cell, 2009)
